In ChEMBL document CHEMBL5303300, “EUbOPEN Chemogenomics Library - Multiplex” (2023):
Values joined by “and” are separate entries in the source; they are usually repeats but may differ in a detail not shown here. Identical values can stand only once.

System: Fibroblast
Assay: Multiplex assay against human fibroblast
Type: toxicity, cell-based
Settings: number of replicates 2
In short: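 Imaging took place on a CQ1 microscope at 37°C and 5% CO2 once compound had been added to live cells stained at seeding with Hoechst33342, BioTracker Green Microtubule Cytoskeleton Dye, MitoTracker Red and Annexin V Alexa Fluor 680. CellPathfinder machine-learning gating classed cells as Hoechst high-intensity objects or normal cells, classed normal cells as having healthy, pyknosed or fragmented nuclei, and classed pyknosed cells as mitotic or apoptotic. Tubulin, mitochondrial-mass and membrane-permeability phenotypes are per cents of the healthy-nucleus cells.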

[1] = 12 h, 1 µM, compound concentration 1 uM
[2] = 12 h, 10 µM, compound concentration 10 uM
[3] = 24 h, 1 µM, compound concentration 1 uM
[4] = 24 h, 10 µM, compound concentration 10 uM
[5] = 48 h, 1 µM, compound concentration 1 uM
[6] = 48 h, 10 µM, compound concentration 10 uM

C=CC(=O)Nc1ccc2[nH]c(=O)n(C3CCN(Cc4ccc(-c5ccc6c(c5)NC(=O)CO6)cc4)CC3)c2c1 [RL2578]
Population Apoptotic (%) [1]: 34% and 40% | Population Fragmented Nuclei (%) [1]: 12% and 8% | Population Healthy Nuclei (%) [1]: 72% and 66% | Population Hoechst High Intensity Objects (%) [1]: 0% | Population Membrane Permeable-Phenotype (%) [1]: 4% | Population Mitochondria Different-Phenotype (%) [1]: 3% | Population Mitotic Cells (%) [1]: 65% and 60% | Population Normal (%) [1]: 100% | Population Pyknosed Nuclei (%) [1]: 15% and 25% | Population Tubulin-Different-Phenotype (%) [1]: 13% and 15% | Total Cell Count [1]: 173 and 180 | Population Apoptotic (%) [2]: 46% and 29% | Population Fragmented Nuclei (%) [2]: 26% and 23% | Population Healthy Nuclei (%) [2]: 65% and 67% | Population Hoechst High Intensity Objects (%) [2]: 0% | Population Membrane Permeable-Phenotype (%) [2]: 5% and 4% | Population Mitochondria Different-Phenotype (%) [2]: 0% and 4% | Population Mitotic Cells (%) [2]: 53% and 70% | Population Normal (%) [2]: 99% and 100% | Population Pyknosed Nuclei (%) [2]: 8% | Population Tubulin-Different-Phenotype (%) [2]: 45% and 35% | Total Cell Count [2]: 324 and 315 | Population Apoptotic (%) [3]: 48% and 55% | Population Fragmented Nuclei (%) [3]: 6% and 14% | Population Healthy Nuclei (%) [3]: 73% and 65% | Population Hoechst High Intensity Objects (%) [3]: 0% | Population Membrane Permeable-Phenotype (%) [3]: 3% | Population Mitochondria Different-Phenotype (%) [3]: 4% and 0% | Population Mitotic Cells (%) [3]: 51% and 44% | Population Normal (%) [3]: 100% | Population Pyknosed Nuclei (%) [3]: 19% and 20% | Population Tubulin-Different-Phenotype (%) [3]: 18% and 19% | Total Cell Count [3]: 169 and 214 | Population Apoptotic (%) [4]: 63% and 50% | Population Fragmented Nuclei (%) [4]: 29% and 26% | Population Healthy Nuclei (%) [4]: 65% and 69% | Population Hoechst High Intensity Objects (%) [4]: 0% | Population Membrane Permeable-Phenotype (%) [4]: 2% | Population Mitochondria Different-Phenotype (%) [4]: 5% and 4% | Population Mitotic Cells (%) [4]: 36% and 50% | Population Normal (%) [4]: 99% | Population Pyknosed Nuclei (%) [4]: 5% and 3% | Population Tubulin-Different-Phenotype (%) [4]: 36% and 24% | Total Cell Count [4]: 377 and 407 | Population Apoptotic (%) [5]: 86% and 67% | Population Fragmented Nuclei (%) [5]: 14% and 17% | Population Healthy Nuclei (%) [5]: 71% and 65% | Population Hoechst High Intensity Objects (%) [5]: 0% | Population Membrane Permeable-Phenotype (%) [5]: 5% and 6% | Population Mitochondria Different-Phenotype (%) [5]: 0% | Population Mitotic Cells (%) [5]: 13% and 32% | Population Normal (%) [5]: 100% and 99% | Population Pyknosed Nuclei (%) [5]: 14% and 17% | Population Tubulin-Different-Phenotype (%) [5]: 14% and 8% | Total Cell Count [5]: 160 and 217 | Population Apoptotic (%) [6]: 78% and 76% | Population Fragmented Nuclei (%) [6]: 29% | Population Healthy Nuclei (%) [6]: 66% and 67% | Population Hoechst High Intensity Objects (%) [6]: 0% | Population Membrane Permeable-Phenotype (%) [6]: 0% and 2% | Population Mitochondria Different-Phenotype (%) [6]: 2% and 1% | Population Mitotic Cells (%) [6]: 21% and 23% | Population Normal (%) [6]: 100% and 99% | Population Pyknosed Nuclei (%) [6]: 4% and 2% | Population Tubulin-Different-Phenotype (%) [6]: 18% and 13% | Total Cell Count [6]: 424 and 452
